Compound activity deposited in PubChem by The Scripps Research Institute Molecular Screening Center.
Sampled rows, rich in hits. Any-hit rate of the full collection: about 1.9%.
ARFGAP1 inhibitor = inhibitors of rat ARFGAP1. Q62848. Arfgap1-stimulated ARF1 GTP hydrolysis, GDP FP detection. inhibition, % at 16.5 µM. 0.26% of 360,000 active. AID 651572;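 active = inhibition above a per-plate limit, mean inhibition of low control wells plus 3 SD, cut at about 25% in these data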
Target sequence (Q62848 1-136 limits assumed): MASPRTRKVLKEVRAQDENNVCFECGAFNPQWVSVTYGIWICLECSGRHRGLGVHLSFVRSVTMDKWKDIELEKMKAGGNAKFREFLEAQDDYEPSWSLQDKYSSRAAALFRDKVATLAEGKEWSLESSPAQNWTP
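System: truncated rat Arfgap1 GAP domain / Benchmarks: high control wells lacking Arfgap1, low control full reaction with DMSO / Times: compound-enzyme preincubation 20 min, reaction 120 min, detection 60 min, 25 °C / Repeats: one replicate per compound / Also added: human ARF1(Δ1-17)-GTP substrate / Measured by: Tracer-displacement fluorescence polarization with EDTA stop, 620/688 nm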
PLC-beta3 inh = PLC-beta3 (human) inhibition, primary screen; Q01970; 0.18% of 370,000 active; Purified PLC-beta3, fluorogenic substrate, fluorescence; inhibition, % at 12.2 µM; AID 720704; in the data active = inhibition above about 11%
PLC-gamma1 inh = inhibitors of human phospholipase C gamma1; purified PLC-gamma1, fluorogenic substrate, fluorescence; inhibition, % at 12.2 µM; 0.84% of 370,000 active; AID 720700; in the data active = inhibition above about 9.5%
HGIII-sPLA2 inh = Blocks human group III sPLA2 activity; Q9NZ20; QFRET BODIPY PC-A2 liposome hydrolysis, fluorescence; inhibition, % at 12.2 µM; 0.56% of 370,000 active; AID 743126;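 active = inhibition above mean plus 3 SD of compounds lying within the high and low control bounds, cut at about 19% in these data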
ASAP1 GAP inh = blocks human ASAP1-stimulated Arf1 GTP hydrolysis. Q9ULH1. inhibition, % at 16.5 µM. GDP FP detection. 0.19% of 360,000 active; in the data active = inhibition above about 25%
ASAP1 GAP conf = confirmation of human ASAP1 inhibitors. shares compounds with ASAP1 GAP inh. ASAP1-stimulated Arf1 GTPase, GDP fluorescence polarization. inhibition, % at 16.5 µM. 37% of 620 active;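 active = mean inhibition over triplicates exceeds the hit threshold derived for the earlier primary screening run, cut at about 25% in these data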
ARFGAP1 inh conf = confirmation of rat ARFGAP1 inhibitors | shares compounds with ARFGAP1 inhibitor | ARFGAP1-stimulated ARF1 GTP hydrolysis, GDP tracer FP | inhibition, % at 16.5 µM | 30% of 890 active | AID 651608;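 active = average inhibition over triplicates above the hit cutoff set in the earlier primary screen, cut at about 25% in these data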
Target sequence (Q62848 whole entry, looked up): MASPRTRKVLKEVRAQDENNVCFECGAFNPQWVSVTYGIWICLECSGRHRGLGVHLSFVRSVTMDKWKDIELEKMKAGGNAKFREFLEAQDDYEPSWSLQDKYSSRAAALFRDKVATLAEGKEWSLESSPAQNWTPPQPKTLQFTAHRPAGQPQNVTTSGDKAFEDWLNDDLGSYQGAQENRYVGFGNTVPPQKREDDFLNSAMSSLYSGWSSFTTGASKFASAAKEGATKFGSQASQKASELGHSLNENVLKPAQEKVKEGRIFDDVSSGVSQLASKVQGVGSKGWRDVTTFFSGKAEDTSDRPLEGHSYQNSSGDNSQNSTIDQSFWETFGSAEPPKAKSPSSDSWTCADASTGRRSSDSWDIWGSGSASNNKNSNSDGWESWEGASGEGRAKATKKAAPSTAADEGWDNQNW
Of the large screens only hits and unclear results are named; the others gave an inactive call (follow-up assays come after a bar, where shown).

CN1\C(=C/C=C/C=C/C=[N+](C)C)C(C)(C)c2ccccc21	ARFGAP1 inhibitor 47, ASAP1 GAP inh 55 | ASAP1 GAP conf 41 | ARFGAP1 inh conf 37
CC1(C(=O)NC2CCCC2)CCC(=O)N1Cc1ccccc1 (stereo not given)	none
CCC(/C=C1\Sc2ccc(OC)cc2N1CCO)=C\c1sc2ccc(OC)cc2[n+]1CCO	ARFGAP1 inhibitor 42, ASAP1 GAP inh 32 | ASAP1 GAP conf 35 | ARFGAP1 inh conf 25
COc1ccc(NC(=O)c2cccc3c(-c4cccnc4)coc23)cc1	ARFGAP1 inhibitor 26, ASAP1 GAP inh 32 | ASAP1 GAP conf inactive | ARFGAP1 inh conf inactive
CC(C)[C@H](NC(=O)[C@H](C)NC(=O)OC(C)(C)C)C(=O)N1CCC2CCN(Cc3ccccc3)CC21 (stereo not given in full)	none
N#CC1C(=O)Nc2cccnc21 (stereo not given)	ARFGAP1 inhibitor 28, ASAP1 GAP inh 30 | ASAP1 GAP conf inactive | ARFGAP1 inh conf inactive
Cc1ccc(CS(=O)Cc2ccc(C(=O)N3CCN(c4ccccc4)CC3)o2)cc1 (stereo not given)	none
Cc1ccc2c(c1)C1CS(=O)(=O)N(C3CCCC3)C(=O)N1C2 (stereo not given)	none (no result: ARFGAP1 inhibitor, ASAP1 GAP inh)
CCOc1ccccc1C(=O)Nc1ccc(C(=O)NCC2COc3ccccc3O2)cc1 (stereo not given)	none (no result: ARFGAP1 inhibitor, ASAP1 GAP inh)
Cc1[nH][nH]c(=O)c1C(c1ccc(-c2ccc(Cl)c(C(=O)O)c2)o1)c1c(C)[nH][nH]c1=O	ARFGAP1 inhibitor 25, ASAP1 GAP inh 42 | ASAP1 GAP conf inactive | ARFGAP1 inh conf inactive
O=Cc1ccc(C(=O)OCC(=O)N2CCCC2)cc1	none
Cc1ccc(S(=O)(=O)N2CCOCC2)cc1C(=O)NCC1CCCO1 (stereo not given)	none
COCc1[nH][nH]c(=O)c1C=Nc1ccc(Cl)cc1	none
COC(=O)[C@]12C[C@H](CC(=O)NCCCCc3ccccc3)C(=O)N(Cc3ccco3)C1=C[C@H](C(C)(C)C)O[C@@H]2C	none (no result: ARFGAP1 inhibitor, ASAP1 GAP inh)
COc1ccc(OC)c(C=NNC(=O)NN=Cc2cc(OC)ccc2OC)c1	ARFGAP1 inhibitor 57, ASAP1 GAP inh 42 | ASAP1 GAP conf 96 | ARFGAP1 inh conf 92
O=C1N=C(N2CCOCC2)S/C1=C/c1ccc(-c2ccc(F)cc2)o1	ARFGAP1 inhibitor 30, ASAP1 GAP inh 33 | ASAP1 GAP conf 58 | ARFGAP1 inh conf 49
O=c1c(Cl)c(N/N=C/c2ccc(Br)cc2)cnn1-c1ccccc1	ARFGAP1 inhibitor 44, ASAP1 GAP inh 42 | ASAP1 GAP conf 33 | ARFGAP1 inh conf 65
COC(=O)C1=C(C)N(Cc2ccc(C(F)(F)F)cc2)C(=NCc2ccccc2C(F)(F)F)NC1c1cccc(Cl)c1 (stereo not given)	none
COc1ccc(/C=C2\SC(=O)N(CCNC(=O)C3CSC4(C)CCC(=O)N34)C2=O)cc1 (stereo not given)	none
COc1cc2c3nnc(-c4ccc(F)cc4)c-3cn(Cc3ccccc3)c2cc1OC	ARFGAP1 inhibitor 36, ASAP1 GAP inh 79 | ASAP1 GAP conf 60 | ARFGAP1 inh conf 29
CC(=O)Nc1cc(-c2ccc(N3CCN(C)CC3)cc2)cn2c(-c3cccc(C(C)=O)c3)cnc12	ARFGAP1 inhibitor 38, ASAP1 GAP inh 54 | ASAP1 GAP conf 95 | ARFGAP1 inh conf 82
COc1ccc(N2CCN(C(=S)NCc3ccccc3)CC2)cc1	ARFGAP1 inhibitor 38, ASAP1 GAP inh 37 | ASAP1 GAP conf inactive | ARFGAP1 inh conf inactive
CC1=CC2=NC(=O)/C(=C\c3ccc(-c4cccc(Cl)c4)o3)C(=N)N2O1	ARFGAP1 inhibitor 41, ASAP1 GAP inh 58 | ASAP1 GAP conf 87 | ARFGAP1 inh conf 131
COC(=O)COc1ccc(S(=O)(=O)NCc2ccco2)cc1	none
COC(=O)C[C@@H]1CC[C@H]2[C@@H](COc3ccc(NS(=O)(=O)c4ccccc4F)cc3C(=O)N2C)O1	none (no result: ARFGAP1 inhibitor, ASAP1 GAP inh)
Oc1ccc(-c2csc(Nc3ncccn3)n2)cc1	none
CC(=O)Nc1ccc(NC(=O)CSc2ccc(-c3ccc(-n4ccnc4)cc3)nn2)cc1	ARFGAP1 inhibitor 25, ASAP1 GAP inh 66 | ASAP1 GAP conf 71 | ARFGAP1 inh conf 72
Nc1nc(SCc2ccc(Cl)cc2Cl)nc2nc3c(cc12)CCCC3	ARFGAP1 inhibitor 47, ASAP1 GAP inh 31 | ASAP1 GAP conf 69 | ARFGAP1 inh conf 68
O=C(O)c1ccc(Nc2nc(-c3cc4ccccc4oc3=O)cs2)cc1O	ARFGAP1 inhibitor 27, ASAP1 GAP inh 25 | ASAP1 GAP conf 33 | ARFGAP1 inh conf 45
Cc1ccc2cc3cc(C(=O)NCc4ccc5c(c4)OCO5)oc3nc2c1	ARFGAP1 inhibitor 68, ASAP1 GAP inh 54 | ASAP1 GAP conf 28 | ARFGAP1 inh conf 110
COC(=O)C1CN(Cc2ccccc2)CCS(=O)(=O)N1Cc1cn(Cc2ccccc2)nn1 (stereo not given)	none (no result: ARFGAP1 inhibitor, ASAP1 GAP inh)
COc1ccc(OC)c(S(=O)(=O)n2c(CN3CCOCC3)nc3ccccc32)c1	none (no result: ARFGAP1 inhibitor, ASAP1 GAP inh)
CC(=O)Nc1ccc(NC(=O)C2CCN(c3c(Cc4ccccc4)c(C)nc4ncnn34)CC2)cc1	none
O=C(NC1CCCCN(Cc2cccc(Cl)c2)C1=O)c1ccc2ccccc2c1 (stereo not given)	none (no result: ARFGAP1 inhibitor, ASAP1 GAP inh)
CCCC[C@H](CCCc1ccc(F)cc1)CCC(=O)N(c1ccccc1)c1ccccc1	none (no result: ARFGAP1 inhibitor, ASAP1 GAP inh)
COc1ccc(/C=N\NC(=O)c2ccc([N+](=O)[O-])cc2)cc1COc1c(F)c(F)cc(F)c1F	ARFGAP1 inhibitor 82, ASAP1 GAP inh 52 | ASAP1 GAP conf 58 | ARFGAP1 inh conf 99
COc1ccc(CNS(=O)(=O)/C=C/c2ccc(OC)cc2CNC(=O)OC(C)(C)C)cc1	none (no result: ARFGAP1 inhibitor, ASAP1 GAP inh)
COc1ccc(C(=O)Nc2nnc(SCC(=O)Nc3ccc(NC(C)=O)cc3)s2)c(OC)c1	ARFGAP1 inhibitor 52, ASAP1 GAP inh 39 | ASAP1 GAP conf 82 | ARFGAP1 inh conf 122
O=C(NN=Cc1ccc2c(c1)OCO2)NN=Cc1ccc2c(c1)OCO2	ARFGAP1 inhibitor 31, ASAP1 GAP inh 34 | ASAP1 GAP conf 72 | ARFGAP1 inh conf 62
Brc1ccccc1Cn1nnc(-c2ccc(N3CCOCC3)cc2)n1	none (no result: ARFGAP1 inhibitor, ASAP1 GAP inh)
COc1cccc(/C=C2\CC3(OC(=O)c4cccc(F)c4)CCCN2C3)c1 (stereo not given)	none (no result: ARFGAP1 inhibitor, ASAP1 GAP inh)
Cc1ccc(-c2ccc(/C=C3\SC(N4CCOCC4)=NC3=O)o2)cc1	ARFGAP1 inhibitor 37, ASAP1 GAP inh 49 | ASAP1 GAP conf 116 | ARFGAP1 inh conf 87
CC(=O)c1ccc(-c2cnc3c(NC=O)cc(-c4ccc(N5CCN(C)CC5)cc4)cn23)cc1	ARFGAP1 inhibitor 63, ASAP1 GAP inh 81 | ASAP1 GAP conf 155 | ARFGAP1 inh conf 139
